Results: ChEMBL document CHEMBL3351670, “Discovery of Tröger's base analogues as selective inhibitors against human breast cancer cell line: design, synthesis and cytotoxic evaluation” (Eur J Med Chem, 2014)

Columns and labels:
Type in all cases: functional, cell-based
SK-N-SH = experiment: Cytotoxicity against human SK-N-SH cells assessed as growth inhibition after 48 hrs by MTT assay
Method in brief: (§1)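 MTT assay in triplicate. Cells were seeded at 10,000 cells/[…] per well in medium with 10% serum and allowed to adhere for 24 h in a humid 5% CO₂ chamber. After 48 h, MTT solution was added and cells were incubated 2 h more. Medium was then removed and DMSO added to dissolve the formazan. IC50 was taken as the concentration giving 50% growth inhibition.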

A549 = experiment: Cytotoxicity against human A549 cells assessed as growth inhibition after 48 hrs by MTT assay; conditions: A549, 48 h; method in brief: as §1
MDA-MB-231 = experiment: Cytotoxicity against human MDA-MB-231 cells assessed as growth inhibition after 48 hrs by MTT assay; conditions: MDA-MB-231, 48 h; method in brief: as §1

| Compound | IC50 (SK-N-SH) [µM] | IC50 (A549) [µM] | IC50 (MDA-MB-231) [µM] |
| --- | --- | --- | --- |
| COc1ccc2c(c1)CN1CN2Cc2cc(OC)ccc21 | > 100 | > 100 | > 100 |
| COc1ccc2c(c1)CN1c3ccc(OC)cc3CN2C1N(C)C | > 100 | > 100 | > 100 |
| COc1ccc2c(c1)CN1c3ccc(OC)cc3CN2C1N(C)c1ccc(C)cc1 | > 100 | > 100 | 10.7 |
| COc1cc2c(cc1OC)N1Cc3cc(OC)c(OC)cc3N(C2)C1N(C)C | > 100 | > 100 | 78.1 |
| COc1cc2c(cc1OC)N1Cc3cc(OC)c(OC)cc3N(C2)C1N(C)c1ccccc1 | > 100 | > 100 | 86.8 |
| Cc1ccc2c(c1)CN1c3ccc(C)cc3CN2C1N(C)C | > 100 | > 100 | 61.8 |
| Cc1ccc2c(c1)CN1c3ccc(C)cc3CN2C1N(C)c1ccccc1 | > 100 | > 100 | 72.3 |
| CN(C)C1N2Cc3cc(Br)ccc3N1Cc1cc(Br)ccc12 | > 100 | > 100 | > 100 |
| CN(c1ccccc1)C1N2Cc3cc(Br)ccc3N1Cc1cc(Br)ccc12 | > 100 | > 100 | 14.3 |
| Cc1ccc(N(C)C2N3Cc4cc(Br)ccc4N2Cc2cc(Br)ccc23)cc1 | > 100 | > 100 | > 100 |
| CC(C)c1ccc2c(c1)CN1c3ccc(C(C)C)cc3CN2C1N(C)C | > 100 | > 100 | 57.5 |
| CN(C)C1N2Cc3ccccc3N1Cc1ccccc12 | > 100 | > 100 | > 100 |
| Cc1ccc2c(c1)CN1c3ccc(C)cc3CN2C1N1CCCCC1 | 12.2 | > 100 | 82.4 |
| Cc1ccc2c(c1)CN1c3ccc(C)cc3CN2C1N1CCOCC1 | > 100 | > 100 | > 100 |
| Brc1ccc2c(c1)CN1c3ccc(Br)cc3CN2C1N1CCCCC1 | > 100 | > 100 | > 100 |
| Ic1ccc2c(c1)CN1c3ccc(I)cc3CN2C1N1CCOCC1 | > 100 | > 100 | > 100 |
| Ic1ccc2c(c1)CN1c3ccc(I)cc3CN2C1N1CCCCC1 | > 100 | > 100 | > 100 |
| c1cn(CCOc2ccc3c(c2)CN2CN3Cc3cc(OCCn4ccnc4)ccc32)cn1 | – | – | 42.6 |
| CN(C)C1N2Cc3cc(OCCn4ccnc4)ccc3N1Cc1cc(OCCn3ccnc3)ccc12 | – | – | > 100 |
| c1ncn(CCOc2ccc3c(c2)CN2CN3Cc3cc(OCCn4cncn4)ccc32)n1 | – | – | > 100 |
| CN(C)C1N2Cc3cc(OCCn4cncn4)ccc3N1Cc1cc(OCCn3cncn3)ccc12 | – | – | 40.4 |
| c1cc2c(cc1OCCN1CCOCC1)CN1CN2Cc2cc(OCCN3CCOCC3)ccc21 | – | – | 4.29 |
| CN(C)C1N2Cc3cc(OCCN4CCOCC4)ccc3N1Cc1cc(OCCN3CCOCC3)ccc12 | – | – | 4.79 |
| CC(C)(C)OC(=O)N1CCN(CCOc2ccc3c(c2)CN2CN3Cc3cc(OCCN4CCN(C(=O)OC(C)(C)C)CC4)ccc32)CC1 | – | – | 5.15 |
| c1ccc(-n2nnnc2SCCOc2ccc3c(c2)CN2CN3Cc3cc(OCCSc4nnnn4-c4ccccc4)ccc32)cc1 | – | – | > 100 |
| c1ccc(CC2CCN(CCOc3ccc4c(c3)CN3CN4Cc4cc(OCCN5CCC(Cc6ccccc6)CC5)ccc43)CC2)cc1 | – | – | 64.1 |
| COc1ccccc1N1CCN(CCOc2ccc3c(c2)CN2CN3Cc3cc(OCCN4CCN(c5ccccc5OC)CC4)ccc32)CC1 | – | – | 5.8 |
| Fc1ccc(N2CCN(CCOc3ccc4c(c3)CN3CN4Cc4cc(OCCN5CCN(c6ccc(F)cc6)CC5)ccc43)CC2)cc1 | – | – | 4.82 |
| Clc1ccc(C(c2ccccc2)N2CCN(CCOc3ccc4c(c3)CN3CN4Cc4cc(OCCN5CCN(C(c6ccccc6)c6ccc(Cl)cc6)CC5)ccc43)CC2)cc1 (racemic) | – | – | 57.9 |
| COc1cccc2c1C(=O)c1c(O)c3c(c(O)c1C2=O)C[C@@](O)(C(=O)CO)C[C@@H]3O[C@H]1C[C@H](N)[C@H](O)[C@H](C)O1 [DOXORUBICIN] | 8.5 | 8.05 | 5.96 |
